Paper PMC3406685 (The Journal of Biological Chemistry, 2012)
“Also recorded” adds a separate entry of the source.

Experiments:
Rugli cells (α1β1) = test: Real-time Rugli cell adhesion; format: cell-based, rat; details: xCELLigence
PC12 cells (α1β1) = test: Real-time PC12 cell adhesion using xCELLigence; format: cell-based, rat; details: for PC12 cell adhesion (cell index), in words: […] 10^4 cells/well, 2 mM Mg^2+; for PC12 cell adhesion (cell index), in words / PC12 cell adhesion in presence of EDTA: 2 h; for PC12 cell adhesion in presence of EDTA: 2 mM EDTA; for PC12 cell adhesion relative to II-27: Mg^2+, % of the level attained with II-27, four independent experiments
α2β1 = details: cited from earlier work; for affinity for α2β1, in words: ref [37], [38]; for affinity for the α2 I domain, in words: ref [39], [46]
[1] = system: C2C12-α11^+ cells (human α11β1); test: Real-time adhesion of C2C12-α11^+ cells; format: cell-based, mouse cells expressing human α11β1; details: xCELLigence; 25,000 cells/well, 2 h; GPP10 control
[2] = system: C2C12-α2^+ cells (human α2β1); test: Real-time adhesion of C2C12-α2^+ cells; format: cell-based, mouse cells expressing human α2β1; details: xCELLigence; 25,000 cells/well, 2 h; GPP10 control
[3] = system: parental C2C12 cells lacking collagen-binding integrins; test: Adhesion of parental C2C12 cells; format: cell-based, mouse; details: real-time adhesion, GPP10 control
[4] = system: recombinant human α2 I domain; test: SPBA, wild-type α2 I domain to coated peptides; format: binding; details: 0.1 μg protein/well, four independent experiments
α1β1 = details: cited from earlier work; for preference of α1β1 and α10β1 among collagens, in words: ref [28], [29]
[5] = system: α1β1-expressing Rugli cells; details: ref [54]; cited from earlier work
[6] = system: recombinant human α1 I domain; test: Solid-phase binding assay; details: conclusion from all data together
[7] = system: constitutively active E317W α1 I domain; test: SPBA, constitutively active E317W α1 I domain to coated peptides; format: binding; details: 0.1 μg protein/well, four independent experiments
[8] = system: constitutively active E318W α2 I domain; test: SPBA, constitutively active E318W α2 I domain to coated peptides; format: binding; details: 0.1 μg protein/well, four independent experiments
In short: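 GST-tagged I domain (0.1 μg/well) added to triple-helical peptides coated at 10 μg/ml (1 h, 22 °C), blocked 1 h with TBS/50 mg/ml BSA. Binding 1 h at room temperature in TBS/1 mg/ml BSA with 2 mM MgCl₂ or EDTA. Detected with HRP anti-GST (1:10,000, 1 h) and TMB colour. Mean ± S.E. of four independent experiments, each in triplicate.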

Compound: CCCCCCCCCCCCCC(=O)O[C@@H]1[C@@H](C)[C@@]2(O)[C@@H](C=C(CO)C[C@]3(O)C(=O)C(C)=C[C@@H]23)[C@@H]2C(C)(C)[C@]12OC(C)=O [PMA, phorbol 12-myristate 13-acetate, reference compound]
- Effect of PMA treatment on Rugli cell adhesion (Rugli cells (α1β1); 1 μM PMA, 30 min): increased both the rate of onset of adhesion and the peak cell index

Compound: GAOGER
- PC12 cell adhesion (cell index), in words (PC12 cells (α1β1); xCELLigence): Moderate binding

Compound: GASGER
- affinity for α2β1, in words (α2β1): intermediate or low affinity, which increased upon cell activation

Compound: GDQGVOGEAGAO [II-27-B]
- PC12 cell adhesion in presence of EDTA (PC12 cells (α1β1); xCELLigence): no adhesion was observed in the presence of EDTA
- PC12 cell adhesion relative to II-27 (PC12 cells (α1β1); xCELLigence): ~40%
- C2C12-α11^+ cell adhesion, in words [1]: None of these cells showed any specific binding
- C2C12-α2^+ cell adhesion, in words [2]: None of these cells showed any specific binding
- parental C2C12 cell adhesion, in words [3]: None of these cells showed any specific binding
- adhesion of wild-type α2 I domain, in words [4]: did not bind

Compound: GFPGEN
- α1β1 selectivity / α1 I domain affinity, in words (α1β1; expressed within Streptococcus pyogenes collagen-like molecules, ref [40]): selective ligand for α1β1; also recorded: higher affinity for the α1 I domain compared with GFPGER

Compound: GFPGER
- PC12 cell adhesion (cell index), in words (PC12 cells (α1β1); xCELLigence): weak binding (lower compared with GFOGER)
- ligand quality for α1β1-expressing Rugli cells, in words [5]: poor ligand for α1β1-expressing Rugli cells
- affinity for the α2 I domain, in words (α2β1): high or moderate affinity motifs for the α2 I domain

Compound: GKOGDQGVOGEAGAO [II-27-C]
- PC12 cell adhesion in presence of EDTA (PC12 cells (α1β1); xCELLigence): no adhesion was observed in the presence of EDTA
- PC12 cell adhesion relative to II-27 (PC12 cells (α1β1); xCELLigence): ~40%
- PC12 cell adhesion (cell index), in words (PC12 cells (α1β1); xCELLigence): no greater than to GVOGEA
- C2C12-α11^+ cell adhesion, in words [1]: None of these cells showed any specific binding
- C2C12-α2^+ cell adhesion, in words [2]: None of these cells showed any specific binding
- parental C2C12 cell adhesion, in words [3]: None of these cells showed any specific binding
- adhesion of wild-type α2 I domain, in words [4]: did not bind

Compound: GLKGEN
- PC12 cell adhesion (cell index), in words (PC12 cells (α1β1); xCELLigence): only slight activity

Compound: GLOGEA
- affinity for the α2 I domain, in words (α2β1): high or moderate affinity motifs for the α2 I domain

Compound: GLOGER
- affinity for the α1 I domain versus α2 I domain, in words (α1β1; ref [37], [38]): relatively higher affinity for the α1 I domain than for the α2 I domain

Compound: GLSGER
- affinity for α2β1, in words (α2β1): intermediate or low affinity, which increased upon cell activation

Compound: GMOGER
- PC12 cell adhesion (cell index), in words (PC12 cells (α1β1); xCELLigence): Moderate binding
- affinity for the α2 I domain, in words (α2β1): high or moderate affinity motifs for the α2 I domain

Compound: GPOGPOGEGGKOGDQGVOGEAGAOGV [II-27]
- Increase of PC12 cell binding upon substitution of Mg^2+ with Mn^2+ (PC12 cells (α1β1); real-time binding assay, Mn^2+ vs Mg^2+ (data not shown)): 65%
- PC12 cell adhesion, comparison of selected peptides (Fig. 7) (PC12 cells (α1β1); xCELLigence, 25,000 cells/well, mean cell index after 2 h, three experiments): bound most strongly to III-7 and then to II-27 and II-28
- overall α1β1 recognition / selectivity, in words [6]: new α1β1-binding activity
- C2C12-α11^+ cell adhesion, in words [1]: None of these cells showed any specific binding; also recorded: did not bind
- adhesion of active E317W α1 I domain, in words [7]: E317W but not E318W bound strongly
- C2C12-α2^+ cell adhesion, in words [2]: None of these cells showed any specific binding; also recorded: did not bind
- adhesion of active E318W α2 I domain, in words [8]: E317W but not E318W bound strongly
- parental C2C12 cell adhesion, in words [3]: None of these cells showed any specific binding
- Rugli cell adhesion without activation, in words (Rugli cells (α1β1); control Rugli cells): moderate ligand for α1β1
- adhesion of wild-type α2 I domain, in words [4]: did not bind

Compound: GQRGER
- affinity for α2β1, in words (α2β1): intermediate or low affinity, which increased upon cell activation

Compound: GROGER
- PC12 cell adhesion (cell index), in words (PC12 cells (α1β1); xCELLigence): only slight activity
- affinity for the α2 I domain, in words (α2β1): high or moderate affinity motifs for the α2 I domain

Compound: GSOGEN
- overall α1β1 recognition / selectivity, in words [6]: displays little activity

Compound: collagen IV: monomeric pepsin-digested human collagen IV (C-5533) [reference compound]
- preference of α1β1 and α10β1 among collagens, in words (α1β1): preferentially bind collagen types IV and VI over fibrillar collagens
- affinity of α1β1 for collagen IV, in words (α1β1; ref [30]): high affinity

Compound: collagen VI: collagen type VI
- preference of α1β1 and α10β1 among collagens, in words (α1β1): preferentially bind collagen types IV and VI over fibrillar collagens
